Measured values reported in ChEMBL document CHEMBL1137414, “3'-Substituted 7-halogenoindirubins, a new class of cell death inducing agents” (J Med Chem, 2006).

Experiments:
[1] = target: Cyclin-dependent kinase 5/CDK5 activator 1 (Homo sapiens, UniProt Q00535+Q15078); experiment: (§1) Inhibition of mammalian CDK5/p25; format: protein-complex assay
How it was run: (§2)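 Recombinant CDK5 and p25, each expressed in E. coli as GST fusions and affinity-purified on glutathione agarose, mixed in equal amounts. Phosphate incorporation onto P81 paper read by scintillation counting, blank subtracted. Activity taken as % of uninhibited. IC50 from dose-response curves.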

[2] = system: SH-SY5Y; experiment: Survival of human SH-SY5Y cells at 25 uM by MTS reduction assay; format: functional, cell-based; settings: for viability at 25 µM: Homo sapiens, SH-SY5Y, read-out: Survival
How it was run: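 Viability was read by MTS reduction and expressed as percent of untreated cells, as the average ± SE of three independent measurements, representative of two independent experiments.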

[3] = system: SH-SY5Y; experiment: Survival of human SH-SY5Y cells after 24 hrs by MTS reduction assay; format: functional, cell-based
[4] = system: SH-SY5Y; experiment: Survival of human SH-SY5Y cells after 48 hrs by MTS reduction assay; format: functional, cell-based
[5] = system: SH-SY5Y; experiment: Death of human SH-SY5Y cells at 25 uM after 48 hrs by LDH release assay; format: functional
How it was run: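 SH-SY5Y human neuroblastoma cells were grown in DMEM with 2 mM L-glutamine, antibiotics and 10% FCS at 37 °C under 5% CO2. […] Lactate dehydrogenase release was measured 48 h after addition and expressed as percent cell death.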

[6] = system: HT-29; experiment: Survival of human HT29 cells after 48 hrs by MTS reduction assay; format: functional, cell-based
[7] = system: HCT-116; experiment: Survival of human HCT116 cells after 48 hrs by MTS reduction assay; format: functional, cell-based
How it was run: (§3)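 Viability read by MTS reduction. IC50 taken from dose-response curves, triplicate measurements. HCT116 grown in McCoy's 5A with 10% FCS. MDA-MB-231 grown in DMEM with 10% FCS and seeded at 7500 cells/well.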

[8] = system: MDA-MB-231; experiment: Survival of human MDA-MB-231 cells after 48 hrs by MTS reduction assay; format: functional, cell-based; how it was run: as §3
[9] = system: A549; experiment: Survival of human A549 cells after 48 hrs by MTS reduction assay; format: functional, cell-based
[10] = system: PC-3; experiment: Survival of human PC3 cells after 48 hrs by MTS reduction assay; format: functional, cell-based
[11] = system: BP8; experiment: Survival of […] AhR -/- BP8 cells after 48 hrs by MTS reduction assay; format: functional, cell-based
[12] = system: Huh-7; experiment: Survival of human Huh7 cells after 48 hrs by MTS reduction assay; format: functional, cell-based
[13] = system: HEK293; experiment: Survival of human HEK293 cells after 48 hrs by MTS reduction assay; format: functional, cell-based
[14] = system: SH-SY5Y; experiment: Death of human SH-SY5Y cells in absence of 20 uM Q-VD-OPh by MTS reduction assay; format: functional, cell-based
[15] = system: SH-SY5Y; experiment: Death of human SH-SY5Y cells in presence of 20 uM Q-VD-OPh by MTS reduction assay; format: functional, cell-based
[16] = system: F1 (hepatoma cell line); experiment: Survival of mouse F1 cells after 48 hrs by MTS reduction assay; settings: F1
[17] = Inhibition of starfish CDK1/cyclin B in presence of 15 uM ATP; set-up: species or system Marthasterias glacialis
[18] = target: Cyclin-dependent kinase 5/CDK5 activator 1 (Homo sapiens, UniProt Q00535); experiment: as §1; format: protein-complex assay; how it was run: as §2
Chain of Cyclin-dependent kinase 5/CDK5 activator 1 (Homo sapiens, UniProt Q00535) (Q00535 whole entry): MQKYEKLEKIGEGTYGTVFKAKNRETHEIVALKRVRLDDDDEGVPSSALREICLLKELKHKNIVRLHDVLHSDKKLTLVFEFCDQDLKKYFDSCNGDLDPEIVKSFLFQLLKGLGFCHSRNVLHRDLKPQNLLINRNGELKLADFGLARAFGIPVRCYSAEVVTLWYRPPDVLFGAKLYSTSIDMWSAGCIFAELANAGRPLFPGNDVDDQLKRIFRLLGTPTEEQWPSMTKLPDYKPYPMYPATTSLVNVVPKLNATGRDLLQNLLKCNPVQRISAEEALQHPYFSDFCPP
Chain of Cyclin-dependent kinase 5/CDK5 activator 1 (Homo sapiens, UniProt Q00535) (Q15078 whole entry, further chain): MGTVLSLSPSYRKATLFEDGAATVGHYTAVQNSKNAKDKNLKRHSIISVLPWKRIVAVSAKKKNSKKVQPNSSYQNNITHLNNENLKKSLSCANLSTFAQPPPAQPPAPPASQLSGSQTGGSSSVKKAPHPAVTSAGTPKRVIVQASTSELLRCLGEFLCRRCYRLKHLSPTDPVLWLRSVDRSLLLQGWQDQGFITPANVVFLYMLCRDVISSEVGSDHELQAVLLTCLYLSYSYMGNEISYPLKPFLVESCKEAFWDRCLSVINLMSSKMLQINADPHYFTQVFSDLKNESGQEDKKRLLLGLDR

[19] = Survival of mouse F1 cells after 48 hrs by MTS reduction assay; settings: Mus musculus, F1, 48 h
[20] = target: Glycogen synthase kinase-3 (Homo sapiens, UniProt P49840+P49841); experiment: Inhibition of porcine brain GSK3alpha/beta; settings: Sus scrofa
Chain of Glycogen synthase kinase-3 (P49840 whole entry, looked up): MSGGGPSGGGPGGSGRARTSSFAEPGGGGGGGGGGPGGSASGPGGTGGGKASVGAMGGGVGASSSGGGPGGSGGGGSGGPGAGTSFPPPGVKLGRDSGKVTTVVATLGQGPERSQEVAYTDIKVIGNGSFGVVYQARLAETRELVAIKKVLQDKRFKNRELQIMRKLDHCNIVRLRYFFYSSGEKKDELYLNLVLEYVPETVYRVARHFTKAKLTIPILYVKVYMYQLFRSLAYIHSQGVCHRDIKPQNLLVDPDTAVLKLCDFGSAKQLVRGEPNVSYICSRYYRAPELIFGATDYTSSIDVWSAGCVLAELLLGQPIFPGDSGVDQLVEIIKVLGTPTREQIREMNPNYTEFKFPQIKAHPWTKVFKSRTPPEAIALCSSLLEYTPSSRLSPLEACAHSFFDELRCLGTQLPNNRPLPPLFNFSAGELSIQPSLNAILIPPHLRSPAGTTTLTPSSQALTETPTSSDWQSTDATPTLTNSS
Chain of Glycogen synthase kinase-3 (P49841 whole entry, looked up): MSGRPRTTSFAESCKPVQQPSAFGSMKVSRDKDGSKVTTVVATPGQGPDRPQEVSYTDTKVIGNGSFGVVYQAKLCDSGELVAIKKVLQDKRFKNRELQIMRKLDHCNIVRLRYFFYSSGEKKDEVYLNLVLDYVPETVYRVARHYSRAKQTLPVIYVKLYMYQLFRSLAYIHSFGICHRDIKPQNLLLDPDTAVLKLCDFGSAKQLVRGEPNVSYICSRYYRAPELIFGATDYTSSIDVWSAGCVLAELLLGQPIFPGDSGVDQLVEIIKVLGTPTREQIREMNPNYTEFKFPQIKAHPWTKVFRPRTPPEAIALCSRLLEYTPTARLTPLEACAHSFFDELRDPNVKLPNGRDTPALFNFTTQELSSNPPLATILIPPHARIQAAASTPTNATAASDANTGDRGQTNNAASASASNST

[21] = Homo sapiens, SH-SY5Y, read-out: IC50

Chain of Cyclin-dependent kinase 5/CDK5 activator 1 (Homo sapiens, UniProt Q00535+Q15078) (Q00535 whole entry, the tested form may be a part): as the sequence (Q00535 whole entry) above
Chain of Cyclin-dependent kinase 5/CDK5 activator 1 (Homo sapiens, UniProt Q00535+Q15078) (Q15078 whole entry, the tested form may be a part): as the sequence (Q15078 whole entry, further chain) above

SMILES | Survival [2] | Activity [5] | IC50 ([6]; ht-29) | IC50 ([7]; hct-116) | IC50 ([8]; mda-mb-231) | IC50 ([9]; a549) | IC50 ([11]; bp8) | IC50 ([12]; huh-7) | IC50 ([13]; hek293) | IC50 [17] | IC50 [18] | IC50 ([3]; Homo sapiens, SH-SY5Y, 24 h) | IC50 ([4]; Homo sapiens, SH-SY5Y, 48 h) | IC50 ([8]; Homo sapiens, MDA-MB-231, 48 h) | IC50 ([9]; Homo sapiens, A549, 48 h) | IC50 ([10]; Homo sapiens, PC-3, 48 h) | IC50 ([11]; Mus musculus, BP8, 48 h) | IC50 [19] | IC50 [14, 21] | IC50 ([15]; Homo sapiens, SH-SY5Y) | other results
Cn1c(O)c(C2=Nc3ccccc3/C2=N\OCCN2CCCC2)c2cccc(Br)c21 | 15% | 78% | 19.8 µM | 13.6 µM | 26.8 µM | 21 µM | 18.8 µM | 18.8 µM | 21.4 µM | – | – | – | – | – | – | – | – | – | – | – | IC50 [1]: > 10 µM; IC50 ([3]; sh-sy5y): 7.8 µM; IC50 ([4]; sh-sy5y): 5 µM; IC50 ([10]; pc-3): 21.6 µM; IC50 ([14]; sh-sy5y, read-out: IC50): 6.1 µM; IC50 ([15]; sh-sy5y): > 25 µM; IC50 [16]: 5.6 µM
Oc1[nH]c2c(Br)cccc2c1C1=Nc2ccccc2/C1=N\OCCN1CCNCC1 | 3% | 94% | 6.3 µM | 5.4 µM | 5.3 µM | 5.9 µM | 5.6 µM | 5.3 µM | 5 µM | – | – | – | – | – | – | – | – | – | – | – | IC50 [1]: > 10 µM; IC50 ([3]; sh-sy5y): 10.5 µM; IC50 ([4]; sh-sy5y): 6.2 µM; IC50 ([10]; pc-3): 6.1 µM; IC50 [14]: 10 µM; IC50 ([15]; sh-sy5y): 10.3 µM; IC50 [16]: 1.7 µM
Cl.Oc1[nH]c2c(Br)cccc2c1C1=Nc2ccccc2/C1=N\OCCN1CCCC1 | – | 80% | – | – | – | – | – | – | – | > 100 µM | > 10 µM | 3.1 µM | 2 µM | > 30 µM | 16 µM | 30 µM | > 30 µM | 3.1 µM | – | – | viability at 25 µM [2]: 12%; IC50 ([7]; Homo sapiens, HCT-116, 48 h): 3.8 µM; IC50 ([12]; Homo sapiens, Huh-7, 48 h): 13.6 µM; IC50 ([13]; Homo sapiens, HEK293, 48 h): > 30 µM; IC50 ([14]; sh-sy5y, read-out: IC50): 2.8 µM
CN(C)CCO/N=C1/C(c2c(O)[nH]c3c(Br)cccc23)=Nc2ccccc21 | 1% | 86% | 21.8 µM | 6.5 µM | 26.4 µM | 21.8 µM | 19.5 µM | 19.6 µM | 14.4 µM | – | – | – | – | – | – | – | – | – | – | – | IC50 [1]: > 10 µM; IC50 ([3]; sh-sy5y): 4.1 µM; IC50 ([4]; sh-sy5y): 2 µM; IC50 ([10]; pc-3): 27.2 µM; IC50 ([14]; sh-sy5y, read-out: IC50): 1.5 µM; IC50 [16]: 5.5 µM
Cl.Cl.Oc1[nH]c2c(Br)cccc2c1C1=Nc2ccccc2/C1=N\OCCN1CCNCC1 | – | 100% | 1.9 µM | – | – | – | – | 2 µM | 1.9 µM | > 10 µM | > 10 µM | 6 µM | 6 µM | 5.1 µM | 6 µM | 6 µM | 5.4 µM | 1.4 µM | 6.2 µM | 6.8 µM | viability at 25 µM [2]: 3%; IC50 ([7]; Homo sapiens, HCT-116, 48 h): 5.1 µM
O=Nc1c(-c2c(O)[nH]c3c(Cl)cccc23)[nH]c2ccccc12 | – | 92% | – | – | – | – | – | – | – | 3.7 µM | 6 µM | 14 µM | 12 µM | – | – | – | – | – | 10 µM | 11 µM | IC50 [20]: 21 µM; viability at 25 µM [2]: 7%
CN(C)CCO/N=C1/C(c2c(O)[nH]c3c(Br)cccc23)=Nc2ccccc21.Cl | 5% | 84% | 2.4 µM | 2 µM | – | 5.8 µM | – | – | 3 µM | > 10 µM | > 10 µM | 2.1 µM | 1 µM | 18.8 µM | – | 15 µM | > 30 µM | – | 1.1 µM | > 25 µM | IC50 ([12]; Homo sapiens, Huh-7, 48 h): 11.2 µM; IC50 [16]: 1.7 µM
CN(C)CCO/N=C1/C(c2c(O)n(C)c3c(Br)cccc23)=Nc2ccccc21.Cl | 4% | 80% | – | – | – | – | – | – | – | > 10 µM | > 10 µM | 21 µM | 9 µM | 17.8 µM | 20.8 µM | 25 µM | 19 µM | 5.4 µM | – | – | IC50 ([7]; Homo sapiens, HCT-116, 48 h): 15.7 µM; IC50 ([12]; Homo sapiens, Huh-7, 48 h): 18 µM; IC50 ([13]; Homo sapiens, HEK293, 48 h): 18.8 µM; IC50 ([14]; sh-sy5y, read-out: IC50): 11 µM
O=Nc1c(-c2c(O)[nH]c3c(Br)cccc23)[nH]c2ccccc12 | – | 94% | – | – | – | – | – | – | – | – | – | 8 µM | 7.1 µM | 10.5 µM | 21.8 µM | 19.8 µM | 19.4 µM | 8 µM | 7 µM | 7 µM | viability at 25 µM [2]: 4%; IC50 ([6]; Homo sapiens, HT-29, 48 h): 21.2 µM; IC50 ([7]; Homo sapiens, HCT-116, 48 h): 6.2 µM; IC50 ([12]; Homo sapiens, Huh-7, 48 h): 9 µM; IC50 ([13]; Homo sapiens, HEK293, 48 h): 12.3 µM
Cl.Cn1c(O)c(C2=Nc3ccccc3/C2=N\OCCN2CCCC2)c2cccc(Br)c21 | 1% | 94% | 5.4 µM | 5.1 µM | 12 µM | – | 7.5 µM | 5.6 µM | 8 µM | > 10 µM | > 10 µM | 7.3 µM | 4 µM | – | 14.6 µM | 19 µM | – | 2.9 µM | 5 µM | 13 µM | –
